Source: PubChem BioAssay (several laboratories)
NR2E3 ag-1 – agonists of human nuclear receptor NR2E3 | GST-NR2E3/biotin-RetCOR TR-FRET, 1536-well | inhibition of corepressor binding, % at 4.78 µM | hit rate 0.12% among 320,000;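 active = percent inhibition above the cutoff of mean plus 3 SD of all tested compounds, set per screening campaign, cut at about 20% in these data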
Target sequence (Q9Y5X4 whole entry, looked up): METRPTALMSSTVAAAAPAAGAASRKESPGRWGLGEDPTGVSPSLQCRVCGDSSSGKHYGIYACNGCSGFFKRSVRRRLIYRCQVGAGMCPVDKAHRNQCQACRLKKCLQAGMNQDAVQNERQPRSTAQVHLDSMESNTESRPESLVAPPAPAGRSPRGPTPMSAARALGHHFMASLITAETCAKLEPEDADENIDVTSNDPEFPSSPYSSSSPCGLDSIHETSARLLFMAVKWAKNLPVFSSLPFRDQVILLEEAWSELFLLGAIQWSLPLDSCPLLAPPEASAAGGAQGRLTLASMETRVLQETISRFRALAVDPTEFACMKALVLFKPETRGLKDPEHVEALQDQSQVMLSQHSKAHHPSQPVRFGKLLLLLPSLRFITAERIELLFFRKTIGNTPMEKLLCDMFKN
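System: GST-tagged NR2E3 plus biotinylated RetCOR corepressor; Buffer or medium: pH 7.5 Tris-based buffer; Probe or stimulus: RetCOR corepressor, biotinylated, 7 nM; Doses: compound at 4.8 µM, single dose; Schedule: 5 h incubation at 4 °C; Technique: time-resolved FRET; Evaluation: percent inhibition of TR-FRET ratio; Replication: one well per compound, singlicate testing.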
NR2E3 ag-2 – activates human NR2E3 receptor; inhibition of corepressor binding, % at 3.98 µM; CHO-S Gal4-NCOR/VP16-NR2E3 two-hybrid, luciferase; hit rate 0.35% among 360,000; Q9Y5X4;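 active = inhibition above the mean of all tested compounds plus 3 SD, cut at about 70% in these data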;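 note: higher means lower luciferase signal from less NR2E3 corepressor binding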
ADAM10 inh – ADAM10 inhibition, QFRET primary screen. O14672. recombinant ADAM10, EDANS/DABCYL FRET peptide cleavage, 3 h. inhibition, % at 7 µM. hit rate 0.62% among 370,000. AID 720582;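 active = inhibition above a per-campaign cutoff equal to the mean of compounds falling between control-based bounds plus 3 SD, cut at about 20% in these data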
proKLK7 act – activators of human kallikrein-7 zymogen; hit rate 0.9% among 370,000; P49862; purified proKLK7, EDANS-DABCYL substrate fluorescence; 100% is mature enzyme control, 0% vehicle; activation, % at 7 µM;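 active = activation above the mean of all tested compounds plus 3 SD, computed per campaign excluding outliers beyond control limits, cut at about 13% in these data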
Target sequence (P49862 whole entry, looked up): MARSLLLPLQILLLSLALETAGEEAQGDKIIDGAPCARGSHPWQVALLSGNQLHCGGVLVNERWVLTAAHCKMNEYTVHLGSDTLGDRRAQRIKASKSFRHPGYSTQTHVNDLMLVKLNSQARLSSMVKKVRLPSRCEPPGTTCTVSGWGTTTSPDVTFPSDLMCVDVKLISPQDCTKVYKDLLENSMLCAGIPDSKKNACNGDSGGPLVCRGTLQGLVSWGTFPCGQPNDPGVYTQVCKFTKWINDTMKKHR
JMJD2C inh – human JMJD2C demethylase inhibition; Q9H3R0; GST-JMJD2C(1-420) H3K9me3 demethylation, DELFIA europium; inhibition, % at 2.35 µM; hit rate 0.069% among 330,000; AID 2099;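 active = more than half of a compound's replicate wells show inhibition beyond 50%, single wells judged on their own value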;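 note: signal counts dimethyl H3K9 product captured on neutravidin plate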
ADAM17 inh – ADAM17 inhibition, QFRET primary screen; P78536; recombinant ADAM17, EDANS/DABCYL FRET peptide cleavage; inhibition, % at 6.95 µM; AID 720648; hit rate 0.83% among 370,000;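 active = inhibition above the mean of compounds lying between control limits plus 3 SD, set per campaign, cut at about 8.5% in these data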
ADAM10 confirm – human ADAM10 inhibition, confirmation; shares compounds with ADAM10 inh; ADAM10 QFRET peptide cleavage, EDANS fluorescence; inhibition, % at 6.95 µM; hit rate 1% among 2,100; AID 743208;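 active = inhibition above about 20% chosen separately for each screening run, limit read from the data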
ADAM17 ctr – inhibits human ADAM17 in ADAM10 exosite counter-screen; shares compounds with ADAM10 inh; ADAM17 QFRET peptide cleavage, EDANS fluorescence; AID 743214; inhibition, % at 6.95 µM; hit rate 0.5% among 2,100;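 active = mean triplicate inhibition above the solvent-only control wells' mean plus 3 SD, cut at about 12% in these data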
Hits are given with their value; . = inactive; / = not tested or not shown. The list is not random: actives were taken first. Their share in the collection is about 2.5%.

SMILES | NR2E3 ag-1 | NR2E3 ag-2 | ADAM10 inh | proKLK7 act | JMJD2C inh | ADAM17 inh | ADAM10 confirm | ADAM17 ctr
CSCCC(NC(=O)c1ccccc1)C(=O)OCC(=O)Nc1ccc(C)c(Cl)c1 (stereo not drawn) | . | . | 32.4 | . | . | . | . | .
O=C(CN1CCOCC1)Nc1nc(-c2ccc3c(c2)CCN3S(=O)(=O)c2ccccc2)cs1 | . | . | . | . | . | . | / | /
CC(C)C(=O)NNc1ccccc1 | . | . | . | . | . | . | / | /
CC1(C)CC(=O)C2=C(C1)c1c(ccc3ccccc13)NC2c1ccc(C(=O)O)cc1 (stereo not drawn) | . | . | . | . | . | . | / | /
CCOC(=O)c1cc(-c2ccccc2)nc2nc(N3CCCCC3)sc12 | . | . | . | . | . | . | / | /
CCCCC(=O)N(C)c1c(CC)nc2c(OCc3cc(Cl)cc(Cl)c3)cccn12 | / | . | . | . | / | . | / | /
CC(C)=CCC/C(C)=C/CNCC(=O)N1c2ccccc2[C@]2(c3ccccc3)C[C@@H]3C(=O)N(C/C=C(\C)CCC=C(C)C)CC(=O)N3[C@H]12 | / | / | . | . | / | . | / | /
COc1ccc(-c2cn(-c3ccc(C)cc3C)c(=S)[nH]2)cc1OC | . | . | 20 | . | . | . | . | .
O=C(NCc1ccc(F)cc1)c1ccc(S(=O)(=O)Nc2cccc(C(F)(F)F)c2)cc1 | . | . | 26.6 | . | . | . | . | .
Cc1scc(C(=O)NNC(=S)NC(C)c2ccccc2)c1C (stereo not drawn) | . | . | 27 | . | . | . | . | .
O=S(=O)(Nc1cc(C(F)(F)F)ccc1N1CCOCC1)c1ccc2ccccc2c1 | . | . | 24 | . | . | . | . | .
COc1ccccc1CNC(=O)c1ccc(-c2ccccc2Cl)o1 | . | . | 21.4 | . | . | 12.4 | . | .
COCCN1C(=O)N(c2cccc(OC)c2)C(=O)C1CC(=O)Nc1ccc(OC)cc1 (stereo not drawn) | . | . | . | . | . | . | / | /
CCc1ccc(NSc2ccccc2[N+](=O)[O-])cc1 | . | . | 20.3 | . | . | . | . | .
Cc1ccc(CNC(=O)c2cccc3c2C(=O)c2ccc(N4CCOCC4)cc2S3(=O)=O)cc1 | . | . | . | . | . | . | / | /
COc1ccc(OC)c(S(=O)(=O)N(CC(=O)NC2CCC(C)CC2)c2cc(C)cc(C)c2)c1 (stereo not drawn) | / | / | . | . | / | . | / | /
O=c1ccc(-c2ccccc2)nn1Cc1ccc(Cl)cc1 | . | . | . | . | . | . | / | /
Cc1ccc(NC(=O)Nc2ccc3c(c2)[C@]2(CC(=O)N(CC(C)C)C2c2ccccc2)C(=O)N3C)cc1Cl (stereo partly drawn) | / | / | 21.7 | . | / | 9.5 | . | .
CCc1ccccc1N(CC(=O)NCc1ccco1)C(=O)CCC(=O)Nc1nccs1 | . | . | 88.0 | . | . | . | . | .
Cc1ccc(CNC(=O)c2cccc3c2C(=O)c2ccc(N4CCCCC4)cc2S3(=O)=O)cc1 | . | . | 20.8 | . | . | . | . | .
c1cc(-c2ccoc2)n2ccnc2c1 | / | . | . | . | / | . | / | /
Cc1ccc(S(=O)(=O)n2ccc3c(OCCOCCSCC(NC(=O)OC(C)(C)C)C(=O)O)cccc32)cc1 (stereo not drawn) | . | . | . | . | . | . | / | /
COc1ccc(NC(C)=O)cc1S(=O)(=O)N1CCN(C/C=C/c2ccccc2)CC1 | . | . | . | . | . | . | / | /
CCCNS(=O)(=O)c1ccc(CCC(=O)Nc2cc(Cl)ccc2Oc2ccccc2)cc1 | / | . | 20.9 | . | . | . | . | .
O=C(COc1ccc(S(=O)(=O)Nc2ccccc2)cc1)NCc1ccccn1 | / | . | 74.5 | . | . | . | . | .
SMILES | NR2E3 ag-1 | NR2E3 ag-2 | ADAM10 inh | proKLK7 act | JMJD2C inh | ADAM17 inh | ADAM10 confirm | ADAM17 ctr
COc1ccc(/C=C2\SC(=S)N(CCC(=O)Nc3cccc(O)c3)C2=O)cc1OC | . | . | . | . | . | . | / | /
COCCN1C(=O)N(c2cccc(C)c2)C(=O)C1CC(=O)Nc1ccc(OC)cc1 (stereo not drawn) | . | . | 20 | . | . | . | . | .
COCCNC(=S)N(C)[C@H]1C[C@H]2c3[nH]c4c(-c5ccccc5)cccc4c3CCN2C(=O)[C@H]1[C@H](C)O | / | / | . | . | / | . | / | /
COCC(COS(N)(=O)=O)Cc1ccccc1 (stereo not drawn) | . | . | . | . | . | . | / | /
Cc1cc([N+](=O)[O-])nn1CCCC(=O)Nc1cc(Oc2ccccc2)cc([N+](=O)[O-])c1 | . | . | . | . | . | . | / | /
Cc1cc(S(=O)(=O)N2CCc3ccccc3C2)ccc1F | . | . | 22 | . | . | . | . | .
COC1=C[C@H](C(=O)NCc2ccc(Br)cc2)[C@H](C)[C@@H](c2ccccc2)CC1=O | / | / | . | . | / | . | / | /
COc1ccc(C2C(C(=O)Nc3cccnc3)=C(C)Nc3nc(-c4cccs4)nn32)cc1OC (stereo not drawn) | . | . | 76.5 | . | . | . | . | .
CCC(=O)Nc1c2c(nn1-c1ccc(F)cc1)CS(=O)(=O)C2 | . | . | . | . | . | . | / | /
COc1ccc(C(Nc2cc(C)ccn2)c2ccc3ccc(C)nc3c2O)cc1 (stereo not drawn) | . | . | 22.6 | . | . | . | 20.0 | .
CCN(CC)c1nc2ccccc2[nH]c1=O | . | . | . | . | . | . | / | /
FC(F)(F)c1cccc(NC(=S)NCCN2CCOCC2)c1 | . | . | . | . | . | . | / | /
CC(=O)N1c2ccc(F)c(F)c2C[C@H]1C | . | . | . | . | . | . | / | /
Cc1ccc(NC(=S)NNC(=O)c2ccc(N3CCOCC3)c([N+](=O)[O-])c2)cc1Cl | . | . | 20.9 | . | . | . | . | .
COC(=O)c1c(NC(=O)COC(=O)CNC(=O)C2CCCCC2)sc(C)c1C | . | . | . | . | . | . | / | /
O=C(Nc1ccccc1C(=O)NC1CC1)c1ccccc1F | / | . | . | . | . | . | / | /
CC(C)(C)C(=O)NC(=S)NNC(=O)c1ccc(Cl)cc1Cl | . | . | . | . | . | . | / | /
CN(CCc1ccccc1)C(=O)c1cc(COc2cccc(C(F)(F)F)c2)on1 | / | . | 21 | . | . | . | . | .
COc1ccc(N2CCN(C(=O)COC(=O)COc3ccc(C#N)cc3)CC2)cc1 | . | . | . | . | . | . | / | /
CCCCNC(=S)N/N=C/c1cc(C)ccc1C | . | . | 20 | . | . | . | . | .
O=C(NNC(=S)Nc1ccc(Br)cc1)c1ccc(N2CCOCC2)c([N+](=O)[O-])c1 | . | . | 20.6 | . | . | . | . | .
O=C(CSCc1ccccc1Cl)NN=C1CCCCCC1 | . | . | 20.1 | . | . | . | . | .
